{
  "source": "paper PMC9401513",
  "about": "(Clinical Cancer Research, 2021)",
  "key": {"[1]": {"system": "patients with advanced solid tumors", "experiment": "Adverse events graded by NCI-CTCAE v4.03 in phase I patients", "assay_type": "in vivo, human", "details": "every 3 weeks, all cycles, N = 112", "how_it_was_run": "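Test compound was given by IV infusion over about 60 min every 3 weeks in sequential dose-escalation cohorts to adults with advanced solid tumors (ECOG 0–1). Adverse events were graded by NCI-CTCAE v4.03 over all cycles and tabulated as treatment-related by dose level. G-CSF was permitted after cycle 1. Antiemetics and corticosteroids were given at the physician's discretion.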"}, "[2]": {"system": "patients with advanced solid tumors", "experiment": "Dose-limiting toxicity, MTD and RP2D determination", "assay_type": "in vivo, human", "how_it_was_run": "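Dose escalation followed the modified toxicity probability interval method. Target DLT rate was 25%, with an acceptable interval of 20–30%, a beta(0.75, 0.65) prior and a 0.975 exclusion threshold. DLTs were treatment-related events in cycle 1, monitored over 28 days: grade 4 neutropenia >7 days, grade ≥3 nonhematologic nonhepatic toxicity, or >2-week cycle delay. MTD was the highest dose with DLT rate <0.30 in ≥9 evaluable patients. Dosing was IV every 3 weeks (0.2–3.7 mg/kg) or every 2 weeks (2.1, 2.8, 3.2 mg/kg).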"}, "[3]": {"system": "patient-derived xenograft models", "details": "cited from earlier work"}, "[4]": {"experiment": "Immunogenicity: anti-drug antibodies and neutralizing antibodies", "assay_type": "in vivo, human", "how_it_was_run": "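Anti-drug antibodies were measured by a validated electrochemiluminescent assay. Samples were taken on days 1 and 15 of cycle 1, day 1 of each later cycle, and at end of treatment. ADA-positive samples were tested for neutralizing antibodies by a validated competitive ligand-binding electrochemiluminescent method.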"}},
  "note": "Entries after “also recorded” stand apart in the source; their conditions may differ.",
  "data": [
    {"molecule": "cofetuzumab pelidotin (conjugate, chains of the INN, looked up, auristatin-0101 payload, vc linker) VH: QVQLVQSGPEVKKPGASVKVSCKASGYTFTDYAVHWVRQAPGKRLEWIGVISTYNDYTYNNQDFKGRVTMTRDTSASTAYMELSRLRSEDTAVYYCARGNSYFYALDYWGQGTSVTVSS VL: EIVLTQSPATLSLSPGERATLSCRASESVDSYGKSFMHWYQQKPGQAPRLLIYRASNLESGIPARFSGSGSGTDFTLTISSLEPEDFAVYYCQQSNEDPWTFGGGTKLEIK", "values": [
      {"measurement": "TRAE Alopecia, Grade 1", "setting": "[1]", "result": "13 (11.6) n (%)"},
      {"measurement": "TRAE Alopecia, Grade 2", "setting": "[1]", "result": "33 (29.5) n (%)"},
      {"measurement": "TRAE Alopecia, Grade 3", "setting": "[1]", "result": "0 n (%)"},
      {"measurement": "TRAE Alopecia, Grade 4", "setting": "[1]", "result": "0 n (%)"},
      {"measurement": "TRAE Alopecia, Total", "setting": "[1]", "result": "46 (41.1) n (%)"},
      {"measurement": "TRAE Arthralgia, Grade 1", "setting": "[1]", "result": "16 (14.3) n (%)"},
      {"measurement": "TRAE Arthralgia, Grade 2", "setting": "[1]", "result": "2 (1.8) n (%)"},
      {"measurement": "TRAE Arthralgia, Grade 3", "setting": "[1]", "result": "1 (0.9) n (%)"},
      {"measurement": "TRAE Arthralgia, Grade 4", "setting": "[1]", "result": "0 n (%)"},
      {"measurement": "TRAE Arthralgia, Total", "setting": "[1]", "result": "19 (17.0) n (%)"},
      {"measurement": "TRAE Decreased appetite, Grade 1", "setting": "[1]", "result": "11 (9.8) n (%)"},
      {"measurement": "TRAE Decreased appetite, Grade 2", "setting": "[1]", "result": "7 (6.3) n (%)"},
      {"measurement": "TRAE Decreased appetite, Grade 3", "setting": "[1]", "result": "0 n (%)"},
      {"measurement": "TRAE Decreased appetite, Grade 4", "setting": "[1]", "result": "0 n (%)"},
      {"measurement": "TRAE Decreased appetite, Total", "setting": "[1]", "result": "18 (16.1) n (%)"},
      {"measurement": "TRAE Diarrhea, Grade 1", "setting": "[1]", "result": "8 (7.1) n (%)"},
      {"measurement": "TRAE Diarrhea, Grade 2", "setting": "[1]", "result": "8 (7.1) n (%)"},
      {"measurement": "TRAE Diarrhea, Grade 3", "setting": "[1]", "result": "1 (0.9) n (%)"},
      {"measurement": "TRAE Diarrhea, Grade 4", "setting": "[1]", "result": "0 n (%)"},
      {"measurement": "TRAE Diarrhea, Total", "setting": "[1]", "result": "17 (15.2) n (%)"},
      {"measurement": "TRAE Fatigue, Grade 1", "setting": "[1]", "result": "19 (17.0) n (%)"},
      {"measurement": "TRAE Fatigue, Grade 2", "setting": "[1]", "result": "19 (17.0) n (%)"},
      {"measurement": "TRAE Fatigue, Grade 3", "setting": "[1]", "result": "3 (2.7) n (%)"},
      {"measurement": "TRAE Fatigue, Grade 4", "setting": "[1]", "result": "0 n (%)"},
      {"measurement": "TRAE Fatigue, Total", "setting": "[1]", "result": "41 (36.6) n (%)"},
      {"measurement": "TRAE Headache, Grade 1", "setting": "[1]", "result": "13 (11.6) n (%)"},
      {"measurement": "TRAE Headache, Grade 2", "setting": "[1]", "result": "19 (17.0) n (%)"},
      {"measurement": "TRAE Headache, Grade 3", "setting": "[1]", "result": "5 (4.5) n (%)"},
      {"measurement": "TRAE Headache, Grade 4", "setting": "[1]", "result": "0 n (%)"},
      {"measurement": "TRAE Headache, Total", "setting": "[1]", "result": "37 (33.0) n (%)"},
      {"measurement": "TRAE Myalgia, Grade 1", "setting": "[1]", "result": "11 (9.8) n (%)"},
      {"measurement": "TRAE Myalgia, Grade 2", "setting": "[1]", "result": "3 (2.7) n (%)"},
      {"measurement": "TRAE Myalgia, Grade 3", "setting": "[1]", "result": "1 (0.9) n (%)"},
      {"measurement": "TRAE Myalgia, Grade 4", "setting": "[1]", "result": "0 n (%)"},
      {"measurement": "TRAE Myalgia, Total", "setting": "[1]", "result": "15 (13.4) n (%)"},
      {"measurement": "TRAE Nausea, Grade 1", "setting": "[1]", "result": "28 (25.0) n (%)"},
      {"measurement": "TRAE Nausea, Grade 2", "setting": "[1]", "result": "21 (18.8) n (%)"},
      {"measurement": "TRAE Nausea, Grade 3", "setting": "[1]", "result": "1 (0.9) n (%)"},
      {"measurement": "TRAE Nausea, Grade 4", "setting": "[1]", "result": "0 n (%)"},
      {"measurement": "TRAE Nausea, Total", "setting": "[1]", "result": "50 (44.6) n (%)"},
      {"measurement": "TRAE Neutropenia, Grade 1", "setting": "[1]", "result": "0 n (%)"},
      {"measurement": "TRAE Neutropenia, Grade 2", "setting": "[1]", "result": "4 (3.6) n (%)"},
      {"measurement": "TRAE Neutropenia, Grade 3", "setting": "[1]", "result": "17 (15.2) n (%)"},
      {"measurement": "TRAE Neutropenia, Grade 4", "setting": "[1]", "result": "11 (9.8) n (%)"},
      {"measurement": "TRAE Neutropenia, Total", "setting": "[1]", "result": "32 (28.6) n (%)"},
      {"measurement": "TRAE Peripheral sensory neuropathy, Grade 1", "setting": "[1]", "result": "7 (6.3) n (%)"},
      {"measurement": "TRAE Peripheral sensory neuropathy, Grade 2", "setting": "[1]", "result": "7 (6.3) n (%)"},
      {"measurement": "TRAE Peripheral sensory neuropathy, Grade 3", "setting": "[1]", "result": "0 n (%)"},
      {"measurement": "TRAE Peripheral sensory neuropathy, Grade 4", "setting": "[1]", "result": "0 n (%)"},
      {"measurement": "TRAE Peripheral sensory neuropathy, Total", "setting": "[1]", "result": "14 (12.5) n (%)"},
      {"measurement": "TRAE Vomiting, Grade 1", "setting": "[1]", "result": "10 (8.9) n (%)"},
      {"measurement": "TRAE Vomiting, Grade 2", "setting": "[1]", "result": "14 (12.5) n (%)"},
      {"measurement": "TRAE Vomiting, Grade 3", "setting": "[1]", "result": "4 (3.6) n (%)"},
      {"measurement": "TRAE Vomiting, Grade 4", "setting": "[1]", "result": "0 n (%)"},
      {"measurement": "TRAE Vomiting, Total", "setting": "[1]", "result": "28 (25.0) n (%)"},
      {"measurement": "DLT observed", "setting": "[2]; 2.8 mg/kg every 2 weeks, n = 10", "result": "grade 3 neutropenic infection in 1 patient"},
      {"measurement": "DLT observed", "setting": "[2]; 3.2 mg/kg every 2 weeks, n = 12", "result": "grade 3 abdominal pain in 2 patients"},
      {"measurement": "DLTs reported", "setting": "[2]; 3.7 mg/kg every 3 weeks (highest dose), n = 6, two DLTs", "result": "grade 3 headache and fatigue; also recorded: grade 3 headache and grade 3 fatigue"},
      {"measurement": "DLT rate", "setting": "[2]; 3.7 mg/kg every 3 weeks, n = 6", "result": 33, "unit": "%"},
      {"measurement": "MTD", "setting": "[2]; every 2 weeks regimen, dose levels 2.1-3.2 mg/kg", "result": "not reached"},
      {"measurement": "MTD (estimated as protocol specified)", "setting": "[2]; every 3 weeks", "result": 2.8, "unit": "mg/kg"},
      {"measurement": "RP2D (recommended phase II dose)", "setting": "[2]; every 3 weeks", "result": 2.8, "unit": "mg/kg"},
      {"measurement": "antitumor activity compared with standard chemotherapy", "setting": "[3]; patient-derived xenograft models", "result": "greater antitumor activity than standard chemotherapy"},
      {"measurement": "antitumor effect in patient-derived xenograft models", "setting": "[3]; preclinical", "result": "sustained tumor regression"},
      {"measurement": "effect on tumor-initiating cells (TICs)", "setting": "[3]; serial transplantation experiments", "result": "reduced the frequency of TICs"},
      {"measurement": "patients with ADA at baseline (not boosted by treatment)", "setting": "[4]; every 2 weeks cohorts", "result": 4, "unit": "%"},
      {"measurement": "patients with treatment-induced ADA and NAb", "setting": "[4]; every 2 weeks, 25 evaluable patients", "result": 4, "unit": "%"},
      {"measurement": "infusion-related reaction in ADA-positive patient", "setting": "[4]; every 2 weeks, one patient, day 1 cycle 4, resolved same day", "result": "grade 2 IRR"},
      {"measurement": "patients positive for treatment-induced ADA", "setting": "[4]; every 3 weeks, 108 evaluable patients", "result": 10.2, "unit": "%"}
    ]}
  ]
}
